Reference: ChEMBL document CHEMBL1122469, “Synthesis of 1-(aminomethyl)-1,2,3,4-tetrahydroisoquinolines and their actions at adrenoceptors in vivo and in vitro” (J Med Chem, 1983)
Activity calls are given as the source filed them. The calls are words filed in the database; no cut-off is given here.

Experiments:
[1] = Ratio of compound Emax(50) to that of isoproterenol Emax(50) in reserpine-pretreated, guinea pig, isolated, spontaneously beating, right atrial preparation; Expressed as drug Emax(50)/Iso Emax(50) mean; assay type: functional, Cardiac atrium
How it was run: (§1)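 Guinea pigs given reserpine 5 mg/kg i.p., atria removed 18–24 h later and tested with tyramine 17 µmol/L beforehand. Spontaneously beating right atria in Krebs–Henseleit under 0.02 N tension, rate recorded. Cumulative isoproterenol curves (second used, corrected) and one test curve at 30-min intervals. Ratio = molar concentration at 50% own maximum ÷ isoproterenol equivalent, same experiment.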

Adrenergic receptor beta [2] = molecular target: T1, Adrenergic receptor beta (Homo sapiens, UniProt P08588+P07550+P13945); assay: Beta adrenergic receptor agonist activity in guinea pig, isolated, spontaneously beating, right atrial preparation; assay type: functional, tissue-based; conditions: Cavia porcellus; Cardiac atrium; target entry is the homologue from another species
How it was run: (§2)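 Right atria from guinea pigs (300–400 g, either sex) killed by cervical dislocation, in 10-mL Krebs–Henseleit baths under 0.02 N tension, spontaneously beating; rate read by tachograph. Two cumulative isoproterenol curves, then one test-compound curve, 30-min intervals, three washes after each. The second isoproterenol curve was the reference, with a desensitization correction (factor 1.2). Intrinsic activity relative to isoproterenol = 1. Ratio = molar EC50 of drug ÷ molar EC50 of isoproterenol, same experiment.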

Felis catus [3] = assay: Activity ratio of molar concentration to molar concentration of isoproterenol in DBP in choralose anaesthetized cats; assay type: functional
How it was run: (§3)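 Chloralose (80 mg/kg) plus sodium phenobarbitone (6 mg/kg) i.p.-anesthetized, bilaterally vagotomized cats (2.3–3.6 kg, either sex), spontaneously breathing via tracheal cannula. Brachial vein injection in 0.9% NaCl. Carotid blood pressure and pulse-triggered heart rate recorded. Concurrent cumulative dose–response curves followed isoproterenol. Ratio = molar dose giving 50% of own maximum ÷ isoproterenol molar dose giving 50% of its maximum, same animal.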

Adrenergic receptor beta [4] = molecular target: T1, Adrenergic receptor beta; assay: Beta adrenergic receptor antagonistic activity in guinea pig, isolated, carbachol-contracted tracheal preparations; assay type: functional, Cavia porcellus; conditions: target entry is the homologue from another species
How it was run: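 Guinea pig trachea contracted with carbachol 10 µmol/L, 0.02 N resting tension, Krebs–Henseleit bath. Isoproterenol relaxation curves before and 15 min after antagonist, repeated at higher concentrations after washing. pA2 and slope from Schild plot (Arunlakshana–Schild). Slope difference from 1.0 tested by Student's t test.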

Adrenergic receptor beta [5] = molecular target: T1, Adrenergic receptor beta; assay: Beta adrenergic receptor agonist activity in reserpine pre-treated guinea pig, isolated, spontaneously beating, right atrial preparation; assay type: functional, tissue-based; conditions: Cavia porcellus; Cardiac atrium; target entry is the homologue from another species; how it was run: as §1
[6] = Ratio of compound Emax(50) to that of isoproterenol Emax(50) in guinea pig, isolated, spontaneously beating, right atrial preparation; Expressed as drug Emax(50)/Iso Emax(50) mean; assay type: functional, Cardiac atrium; how it was run: as §2
Adrenergic receptor beta [7] = molecular target: T1, Adrenergic receptor beta; assay: Beta adrenergic receptor antagonistic activity in reserpine pre-treated guinea pig, isolated, spontaneously beating, right atrial preparation; assay type: functional, tissue-based, Cavia porcellus, Cardiac atrium; conditions: target entry is the homologue from another species
Felis catus [8] = assay: Activity ratio of molar concentration to molar concentration of isoproterenol in HR in choralose anaesthetized cats; assay type: functional; how it was run: as §3
Adrenergic receptor beta [9] = molecular target: T1, Adrenergic receptor beta; assay: Beta adrenergic receptor agonist activity at compound concentration of 100 ug/mL in guinea pig, isolated, carbachol-contracted tracheal preparations; assay type: functional; conditions: Cavia porcellus; target entry is the homologue from another species
Adrenergic receptor beta [10] = molecular target: T1, Adrenergic receptor beta; assay: Beta adrenergic receptor agonist activity a in guinea pig, isolated, carbachol-contracted tracheal preparations; assay type: functional; conditions: Cavia porcellus; target entry is the homologue from another species
How it was run: (§4)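 Guinea pigs (300–400 g, either sex) killed by cervical dislocation. Trachea mounted in a 10-mL bath of Krebs–Henseleit under 0.02 N resting tension. Tone raised submaximally with carbachol 10 µmol/L, and relaxation recorded. Cumulative test-compound curves went up to 100 µg/mL, referenced to isoproterenol (=1). Where no maximum was reached, values reflect the 100 µg/mL response. Ratios were taken at 15% of isoproterenol maximum.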

Adrenergic receptor beta [11] = molecular target: T1, Adrenergic receptor beta; assay: Beta adrenergic receptor antagonistic activity in guinea pig, isolated, carbachol-contracted tracheal preparations; NA = No antagonism of isoproterenol responses up to 2.2 x 10E-8 mol/L; assay type: functional; conditions: Cavia porcellus; target entry is the homologue from another species
Adrenergic receptor beta [12] = molecular target: T1, Adrenergic receptor beta; assay: Beta adrenergic receptor antagonistic activity in reserpine pre-treated guinea pig, isolated, spontaneously beating, right atrial preparation; NA = No antagonism of isoproterenol responses up to 2.2 x 10E-8 mol/L; assay type: functional, tissue-based; conditions: Cavia porcellus; Cardiac atrium; target entry is the homologue from another species
How it was run: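 Guinea pigs given reserpine 5 mg/kg i.p. 18–24 h before tissue removal, then checked with tyramine 17 µmol/L. Spontaneously beating right atrium held in Krebs–Henseleit at 0.02 N tension, with rate read by tachograph. Isoproterenol cumulative curves were run before and 15 min after adding the test drug, then repeated after washing at higher drug concentration. pA2 was determined by the Arunlakshana–Schild method.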

Adrenergic receptor beta [13] = molecular target: T1, Adrenergic receptor beta; assay: Beta adrenergic receptor agonist activity in guinea pig, isolated, carbachol-contracted tracheal preparations; assay type: functional; conditions: Cavia porcellus; target entry is the homologue from another species; how it was run: as §4

SMILES | Ratio [1] | Intrinsic activity (Adrenergic receptor beta [2]) | pD2 (Adrenergic receptor beta [2]) | Activity ratio (Felis catus [3]) | pA2 (Adrenergic receptor beta [4]) | Intrinsic activity (Adrenergic receptor beta [5]) | pD2 (Adrenergic receptor beta [5]) | Ratio [6] | pA2 (Adrenergic receptor beta [7]) | Activity ratio (Felis catus [8]) | Intrinsic activity (Adrenergic receptor beta [9]) | pD2 (Adrenergic receptor beta [9]) | Intrinsic activity (Adrenergic receptor beta [10]) | pA2 (Adrenergic receptor beta [11]) | pA2 (Adrenergic receptor beta [12]) | pD2 (Adrenergic receptor beta [13])
CC(C)NCC1NCCc2cc(O)c(O)cc21 (centres undefined) | 4400 | 0.42 | 5.05 | 2200 | 5.05 | 0.59 | 5.18 | 2700 | 4.84 | 1700 | 0.06 | 3.49 | – | – | – | –
NCC1NCCc2cc(O)c(O)cc21 (centres undefined) | 32600 | 0.7 | 4.49 | – | 4.66 | 0.53 | 4.22 | 8800 | 4.63 | 12700 | 0.2 | 3.44 | – | – | – | –
CC(C)(C)NCC1NCCc2cc(O)c(O)cc21 (centres undefined) | 3600 | 0.14 | 5.1 | – | 5.76 | 0.29 | 5.23 | 2100 | 4.68 | 900 | 0.18 | 3.51 | – | – | – | –
Oc1ccc(CC2NCCc3cc(O)c(O)cc32)cc1O (centres undefined) | 38 | 0.94 | 6.96 | – | – | 0.95 | 7.05 | 26 | – | – | – | – | 0.62 | inactive | inactive | 6.45
